Key:
[1] = biological target: T1, Prostaglandin G/H synthase 2 (Homo sapiens) (UniProt P35354); settings: at 10 µM
T1 sequence (whole entry): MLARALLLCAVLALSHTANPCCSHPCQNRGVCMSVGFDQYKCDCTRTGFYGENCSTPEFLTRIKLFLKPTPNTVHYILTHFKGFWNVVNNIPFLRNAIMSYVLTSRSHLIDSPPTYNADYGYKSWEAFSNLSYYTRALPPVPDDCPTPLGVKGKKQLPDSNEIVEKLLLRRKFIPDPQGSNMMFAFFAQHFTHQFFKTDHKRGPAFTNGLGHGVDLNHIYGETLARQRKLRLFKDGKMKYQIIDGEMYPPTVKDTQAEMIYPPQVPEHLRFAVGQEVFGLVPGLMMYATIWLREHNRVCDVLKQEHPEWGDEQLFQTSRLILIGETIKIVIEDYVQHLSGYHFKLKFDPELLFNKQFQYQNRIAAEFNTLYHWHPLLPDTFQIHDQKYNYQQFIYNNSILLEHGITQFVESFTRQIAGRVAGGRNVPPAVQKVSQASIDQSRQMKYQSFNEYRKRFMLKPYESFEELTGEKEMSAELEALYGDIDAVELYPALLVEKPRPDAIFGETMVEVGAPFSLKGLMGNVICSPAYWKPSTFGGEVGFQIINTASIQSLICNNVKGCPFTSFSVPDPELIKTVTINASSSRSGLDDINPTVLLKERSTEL

[2] = biological target: T1, Prostaglandin G/H synthase 2 (Homo sapiens); settings: at 1 µM
[3] = biological target: T2, Prostaglandin G/H synthase 1 (Homo sapiens, UniProt P23219); settings: at 100 µM
T2 sequence (P23219 whole entry): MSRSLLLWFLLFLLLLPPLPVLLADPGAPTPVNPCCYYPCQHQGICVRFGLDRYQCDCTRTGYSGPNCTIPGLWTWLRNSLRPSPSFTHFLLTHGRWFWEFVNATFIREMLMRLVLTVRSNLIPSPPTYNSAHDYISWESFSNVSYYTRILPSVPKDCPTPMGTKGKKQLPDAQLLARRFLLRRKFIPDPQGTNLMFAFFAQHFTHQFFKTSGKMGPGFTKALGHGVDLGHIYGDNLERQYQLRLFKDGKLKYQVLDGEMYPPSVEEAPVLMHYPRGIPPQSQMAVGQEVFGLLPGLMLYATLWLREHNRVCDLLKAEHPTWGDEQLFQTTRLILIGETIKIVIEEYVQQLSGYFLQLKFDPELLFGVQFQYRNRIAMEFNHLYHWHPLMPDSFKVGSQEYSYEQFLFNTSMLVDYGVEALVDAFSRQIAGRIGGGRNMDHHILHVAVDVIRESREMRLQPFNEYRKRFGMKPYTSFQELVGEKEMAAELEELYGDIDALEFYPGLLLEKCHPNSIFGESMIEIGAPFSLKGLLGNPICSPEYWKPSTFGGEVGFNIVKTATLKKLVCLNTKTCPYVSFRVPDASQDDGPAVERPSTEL

[4] = biological target: T2, Prostaglandin G/H synthase 1; assay: In vitro average percent inhibition of human prostaglandin G/H synthase 1 (COX-1) at a concentration of 100 uM
Summary of the method: (§1)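 Supplied recombinant human COX-1 (5 units) preincubated 2 min at 25 °C in 0.1 M Tris-HCl pH 8.0 with 5 mM EDTA, 2 mM phenol and heme; compound or DMSO added, 20 min at 25 °C; started with 10 mM arachidonic acid stock, 2 min at 37 °C; stopped with HCl, SnCl2 reduction; prostaglandins by EIA; percent inhibition versus solvent control.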

[5] = biological target: T2, Prostaglandin G/H synthase 1; assay: Compound was tested for the inhibition of recombinant human Prostaglandin G/H synthase 1 (COX-1)
[6] = biological target: T3, Prostaglandin G/H synthase 1 (Ovis aries) (UniProt P05979); assay: Compound was tested for in vitro inhibition of recombinant ovine Prostaglandin G/H synthase 1 (COX-1) at a concentration of 100 uM
T3 sequence (whole entry): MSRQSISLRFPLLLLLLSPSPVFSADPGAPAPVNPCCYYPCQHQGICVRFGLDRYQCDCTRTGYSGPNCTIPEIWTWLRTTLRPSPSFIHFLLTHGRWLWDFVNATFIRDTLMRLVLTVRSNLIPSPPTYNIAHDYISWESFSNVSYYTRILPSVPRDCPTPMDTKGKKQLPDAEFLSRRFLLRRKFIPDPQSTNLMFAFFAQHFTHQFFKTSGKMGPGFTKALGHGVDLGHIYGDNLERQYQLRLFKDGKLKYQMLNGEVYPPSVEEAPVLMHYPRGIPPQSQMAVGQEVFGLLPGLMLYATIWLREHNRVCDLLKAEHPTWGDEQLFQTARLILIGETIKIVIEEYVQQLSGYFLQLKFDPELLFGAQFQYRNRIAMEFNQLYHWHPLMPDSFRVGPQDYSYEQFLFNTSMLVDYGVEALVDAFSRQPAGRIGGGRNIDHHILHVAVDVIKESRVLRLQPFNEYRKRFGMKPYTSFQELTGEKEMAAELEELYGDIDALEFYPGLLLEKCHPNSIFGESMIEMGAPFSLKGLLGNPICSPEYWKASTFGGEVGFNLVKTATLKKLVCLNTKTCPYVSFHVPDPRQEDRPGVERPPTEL
Summary of the method: as §1, with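 “ovine” for “human”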

[7] = biological target: T4, Prostaglandin G/H synthase 2 (Homo sapiens, UniProt P35354); assay: Compound was tested for the inhibition of recombinant human Prostaglandin G/H synthase 2 (COX-2)
T4 sequence (P35354 whole entry): T1 sequence (whole entry)

[8] = biological target: T4, Prostaglandin G/H synthase 2; assay: Compound was tested for the inhibition of human Prostaglandin G/H synthase 2 (COX-2) in human whole blood; assay type: tissue-based
[9] = biological target: T2, Prostaglandin G/H synthase 1; assay: Compound was tested for the inhibition of human Prostaglandin G/H synthase 1 (COX-1) in human whole blood; assay type: tissue-based
[10] = biological target: T1, Prostaglandin G/H synthase 2 (Homo sapiens); settings: Blood; at 1 µM
[11] = biological target: T2, Prostaglandin G/H synthase 1; assay: In vitro average percent Inhibition of Prostaglandin G/H synthase 1 (COX-1) at a concentration of 100 uM in human whole blood by human whole blood assay; assay type: tissue-based
[12] = biological target: T1, Prostaglandin G/H synthase 2 (Homo sapiens); assay: In vitro average percent Inhibition of Prostaglandin G/H synthase 2 (COX-2) at a concentration of 10 uM determined by human whole blood (HWB) assay
Summary of the method: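 Heparinized whole blood from male or female donors free of aspirin/NSAIDs for 14 days, 1 mL aliquots pre-warmed 15 min at 37 °C, 5% CO2; compound in DMSO, duplicate wells; COX-2 induced by E. coli LPS added 4.5 h later, incubated 5 h; stopped on ice with 2 mM EGTA; plasma methanol-extracted, TXB2 by EIA; average of two donors.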

[13] = biological target: T2, Prostaglandin G/H synthase 1; assay: In vitro average percent Inhibition of Prostaglandin G/H synthase 1 (COX-1) at a concentration of 100 uM determined in human whole blood by human whole blood (HWB) assay; assay type: tissue-based
[14] = biological target: T1, Prostaglandin G/H synthase 2 (Homo sapiens); settings: Blood; at 10 µM

SMILES | inhibition [1] [%] | inhibition [2] [%] | inhibition [3] [%] | inhibition [4] [%] | also measured
COc1cccc(C(=O)c2cc3c(cc2-c2ccc(S(C)(=O)=O)cc2)OCO3)c1 | – | – | – | 95 | –
CS(=O)(=O)c1ccc(-c2cc3c(cc2C=C2CCCCCC2)OCO3)cc1 | 100 | 100 | – | 35 | IC50 [5]: > 100000 nM; inhibition [6]: 0%; IC50 [7]: 200 nM
CS(=O)(=O)c1ccc(-c2cc3c(cc2C(=O)c2cccc(F)c2)OCO3)cc1 | – | – | – | 50 | IC50 [8]: 1000 nM; IC50 [9]: 20000 nM
CS(=O)(=O)c1ccc(C2=C(c3ccccc3)C(=O)OC2)cc1 | – | 40 | 0 | – | inhibition [10]: 75%; inhibition [11]: 75%
Cc1ccc(F)c(Cc2cc3c(cc2-c2ccc(S(C)(=O)=O)cc2)OCO3)c1 | – | – | – | 40 | –
CS(=O)(=O)c1ccc(-c2cc3c(cc2Cc2cccc(Cl)c2)OCO3)cc1 | – | – | – | 65 | –
COc1cc(Cc2cc(F)cc(F)c2)c(-c2ccc(S(C)(=O)=O)cc2)cc1OC | – | – | – | – | inhibition [12]: 15%; inhibition [13]: 0%
CS(=O)(=O)c1ccc(-c2cc3c(cc2Cc2ccccc2F)OCO3)cc1 | – | – | – | 75 | –
CS(=O)(=O)c1ccc(-c2ccccc2Cc2cccc(F)c2)cc1 | – | – | – | – | inhibition [13]: 35%
O=S(=O)(CF)c1ccc(-c2cc3c(cc2Cc2ccccc2)OCO3)cc1 | 50 | 25 | 50 | – | –
Cc1ccc(Cc2cc3c(cc2-c2ccc(S(C)(=O)=O)cc2)OCO3)cc1 | 80 | 50 | – | – | inhibition [10]: 0%; inhibition [11]: 45%; inhibition [6]: 25%; inhibition [14]: 10%
CS(=O)(=O)c1ccc(-c2cc3c(cc2Cc2cc(F)cc(F)c2)OCCO3)cc1 | – | – | – | – | inhibition [12]: 40%; inhibition [13]: 70%
CS(=O)(=O)c1ccc(-c2cc3c(cc2Cc2ccc(F)cc2)OCO3)cc1 | 0 | 10 | – | – | inhibition [6]: 10%
CS(=O)(=O)c1ccc(-c2cc3c(cc2C(=O)c2cc(F)cc(F)c2)OCO3)cc1 | – | – | – | 50 | –
CS(=O)(=O)c1ccc(-c2cc3c(cc2C(O)c2ccccc2)OCO3)cc1 (configuration not stated) | 0 | 0 | 0 | – | –
CS(=O)(=O)c1ccc(-c2cc3c(cc2Cc2cccc(F)c2)OCO3)cc1 | – | – | – | 25 | –
CS(=O)(=O)c1ccc(-c2cc3c(cc2Cc2cccnc2)OCO3)cc1 | 65 | 0 | 30 | – | inhibition [10]: 15%; inhibition [11]: 35%; inhibition [14]: 15%
COc1cccc(Cc2cc3c(cc2-c2ccc(S(C)(=O)=O)cc2)OCO3)c1 | – | – | – | 35 | –
Cc1cccc(Cc2cc3c(cc2-c2ccc(S(C)(=O)=O)cc2)OCO3)c1 | – | – | – | 10 | –
Cc1ccc(F)c(C(=O)c2cc3c(cc2-c2ccc(S(C)(=O)=O)cc2)OCO3)c1 | – | – | – | 90 | –

Further lines, with some results ahead:

inhibition [1] [%] | inhibition [2] [%] | inhibition [3] [%] | inhibition [4] [%] | SMILES | also measured
30 | 0 | 0 | – | CS(=O)(=O)c1ccc(-c2cc3c(cc2CN2CCCCC2)OCO3)cc1 | –
20 | 0 | 0 | – | CS(=O)(=O)c1ccc(-c2cc3c(cc2C(=O)N2CCCC2)OCO3)cc1 | –
20 | 20 | 0 | – | CCOC(=O)C1CCN(Cc2cc3c(cc2-c2ccc(S(C)(=O)=O)cc2)OCO3)CC1 | –
– | – | – | 70 | CS(=O)(=O)c1ccc(-c2cc3c(cc2C(=O)c2ccccc2F)OCO3)cc1 | –
40 | 40 | 10 | – | CCOC(=O)C1CCCN(Cc2cc3c(cc2-c2ccc(S(C)(=O)=O)cc2)OCO3)C1 (configuration not stated) | –
– | – | – | 55 | CS(=O)(=O)c1ccc(-c2cc3c(cc2C(=O)C2CCCCC2)OCO3)cc1 | –
– | – | – | 60 | Cc1ccc(C(=O)c2cc3c(cc2-c2ccc(S(C)(=O)=O)cc2)OCO3)cc1 | –
20 | 0 | 20 | – | CS(=O)(=O)c1ccc(-c2cc3c(cc2C(=O)c2cccnc2)OCO3)cc1 | –
25 | 10 | 0 | – | CS(=O)(=O)c1ccc(-c2cc3c(cc2CN2CCC(O)CC2)OCO3)cc1 | –
90 | 10 | 0 | – | CS(=O)(=O)c1ccc(-c2cc3c(cc2C(=O)c2ccccc2)OCO3)cc1 | inhibition [10]: 25%; inhibition [11]: 75%; inhibition [14]: 65%
10 | 35 | 10 | – | CS(=O)(=O)c1ccc(-c2cc3c(cc2C(=O)N2CCOCC2)OCO3)cc1 | –
15 | 20 | 15 | – | CN1CCN(C(=O)c2cc3c(cc2-c2ccc(S(C)(=O)=O)cc2)OCO3)CC1 | –
70 | 40 | – | – | CS(=O)(=O)c1ccc(-c2cc3c(cc2CC2CCCC2)OCO3)cc1 | inhibition [6]: 20%
100 | 100 | 0 | 50 | CS(=O)(=O)c1ccc(-c2cc3c(cc2CC2CCCCC2)OCO3)cc1 | –
10 | 0 | 0 | – | Cc1cccnc1C(=O)c1cc2c(cc1-c1ccc(S(C)(=O)=O)cc1)OCO2 | –
0 | 10 | – | – | CS(=O)(=O)c1ccc(-c2cc3c(cc2C(=O)c2cnccc2Br)OCO3)cc1 | inhibition [6]: 40%
90 | 65 | – | 70 | CS(=O)(=O)c1ccc(-c2cc3c(cc2C=C2CCCC2)OCO3)cc1 | inhibition [6]: 80%
– | – | – | 90 | CS(=O)(=O)c1ccc(-c2cc3c(cc2C(=O)c2cccc(Cl)c2)OCO3)cc1 | –
40 | 20 | 15 | – | CS(=O)(=O)c1ccc(-c2cc3c(cc2C(=O)N2CCCCC2)OCO3)cc1 | –
90 | 20 | 70 | 50 | CS(=O)(=O)c1ccc(-c2cc3c(cc2CN2CCCCC2=O)OCO3)cc1 | –
30 | 25 | 0 | – | CS(=O)(=O)c1ccc(-c2cc3c(cc2CN2CCCCC2CO)OCO3)cc1 (configuration not stated) | –
30 | 20 | 0 | – | CS(=O)(=O)c1ccc(-c2cc3c(cc2CN2CCCC(CO)C2)OCO3)cc1 (configuration not stated) | –
100 | 90 | – | 40 | CS(=O)(=O)c1ccc(-c2cc3c(cc2CC2CCCCCC2)OCO3)cc1 | inhibition [6]: 10%
– | – | – | 95 | CS(=O)(=O)c1ccc(-c2cc3c(cc2C(=O)c2ccc(F)cc2)OCO3)cc1 | –

— ChEMBL document CHEMBL1145927 (J Med Chem, 2003)
